In the library only some 3.1% were active in any assay of this set; here they are far more common.
KCNQ1 act: potentiators or activators of human KCNQ1 potassium channel | P51787 | CHO-K1 KCNQ1, thallium flux FluxOR fluorescence; hits give high values | B-score at 10 µM | 0.35% of 310,000 active | AID 2648;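 active = fluorescence ratio B-score, a plate-corrected score, at least three library SD, with initial intensity B-score within 5 SD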
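Schedule – 37 °C overnight plating, 90-min dark dye load, 20-min compound pretreatment · System – stable KCNQ1 CHO-K1 line · Probe or stimulus – thallium- and potassium-containing depolarizing buffer · Measured by – kinetic FluxOR fluorescence, 10 s baseline plus 110 s post-stimulus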
KCNK9 block: blocks the human KCNK9 two-pore domain potassium channel. Q9NPC2. HEK293 KCNK9, FluxOR thallium flux fluorescence; hits give low values. B-score at 10 µM. 1.2% of 310,000 active;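 active = ratio B-score over 3 SD below the library mean, with starting fluorescence within 5 SD of its mean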;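 also: negative B-score means less thallium flux so channel inhibition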
KCNQ1 block: blocks the human KCNQ1 potassium channel. P51787. CHO-K1 KCNQ1, FluxOR thallium flux fluorescence; hits give high values. B-score at 10 µM. 1.3% of 310,000 active. AID 2642;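 active = compounds whose thallium flux B-score, printed positive for inhibition, exceeds three library SD while starting fluorescence stays within three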;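 also: channel opened by potassium depolarization with thallium stimulus after 20 min compound exposure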
KCNK3 inh: human KCNK3 channel inhibition, primary screen. O14649. 0.84% of 340,000 active. CHO-KCNK3 thallium flux, FluxOR fluorescence; hits give low values. B-score at 10 µM;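 active = B-score under library mean minus 4 SD, starting fluorescence ratio at most library mean plus 5 SD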;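 also: more negative B-score means stronger inhibition of thallium flux through KCNK3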
hERG protect: shields human hERG channel from block by proarrhythmic agents. activation (rescue from dofetilide block), less the hit threshold, % at 10 µM. Q12809. CHO-hERG, FluxOR thallium flux, dofetilide IC70 present. 0.51% of 310,000 active;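 active = activation above the mean of controls blocked by dofetilide plus 5 SD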;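 also: thallium influx through hERG after potassium depolarization seen as dye fluorescence rise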
Target sequence (Q12809 whole entry, looked up): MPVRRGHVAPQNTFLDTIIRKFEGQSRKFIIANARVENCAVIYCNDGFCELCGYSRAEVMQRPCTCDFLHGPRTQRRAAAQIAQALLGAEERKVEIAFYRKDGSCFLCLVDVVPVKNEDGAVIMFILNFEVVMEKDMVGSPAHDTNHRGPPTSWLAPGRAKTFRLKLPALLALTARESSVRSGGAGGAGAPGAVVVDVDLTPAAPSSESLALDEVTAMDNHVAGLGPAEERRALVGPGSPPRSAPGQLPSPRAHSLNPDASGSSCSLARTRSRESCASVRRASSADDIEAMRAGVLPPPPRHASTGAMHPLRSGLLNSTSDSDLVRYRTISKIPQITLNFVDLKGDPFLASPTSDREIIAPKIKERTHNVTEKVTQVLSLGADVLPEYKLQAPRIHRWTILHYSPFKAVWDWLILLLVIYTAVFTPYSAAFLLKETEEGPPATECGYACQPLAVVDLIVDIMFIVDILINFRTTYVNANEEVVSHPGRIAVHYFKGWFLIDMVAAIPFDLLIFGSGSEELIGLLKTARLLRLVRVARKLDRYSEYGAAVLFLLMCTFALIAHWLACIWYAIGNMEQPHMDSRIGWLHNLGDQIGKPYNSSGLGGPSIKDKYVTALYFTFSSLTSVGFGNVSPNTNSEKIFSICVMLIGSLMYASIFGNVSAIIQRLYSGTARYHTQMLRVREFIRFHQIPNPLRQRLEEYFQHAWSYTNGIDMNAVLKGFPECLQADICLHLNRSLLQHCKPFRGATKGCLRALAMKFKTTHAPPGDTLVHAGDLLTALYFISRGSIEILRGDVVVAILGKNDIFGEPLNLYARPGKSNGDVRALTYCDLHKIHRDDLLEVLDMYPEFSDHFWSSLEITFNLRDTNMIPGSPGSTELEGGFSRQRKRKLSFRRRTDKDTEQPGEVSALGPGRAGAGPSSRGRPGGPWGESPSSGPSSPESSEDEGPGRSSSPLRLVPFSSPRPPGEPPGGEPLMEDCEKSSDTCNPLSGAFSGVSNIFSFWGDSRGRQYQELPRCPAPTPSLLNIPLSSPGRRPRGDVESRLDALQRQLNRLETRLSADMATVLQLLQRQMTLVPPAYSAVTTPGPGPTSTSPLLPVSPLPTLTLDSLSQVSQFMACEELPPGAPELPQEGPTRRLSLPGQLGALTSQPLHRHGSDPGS
KCNK3 inh conf: confirmation of human KCNK3 two-pore domain potassium channel inhibitors; shares compounds with KCNK3 inh; CHO-KCNK3 thallium flux, FluxOR fluorescence; 0% buffer, 100% carvedilol maximal block; ratio percent of control, % at 10 µM; 99% of 2,400 active; AID 651638;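 active = ratio percent of control, averaged over triplicates, above buffer control mean plus 5 SD, cut at about 64% in these data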;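 also: ratio is the fluorescence rise from min to max over baseline after thallium stimulus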
KCNK3 noninduced: KCNK3 inhibitor counter-screen hit in non-induced cells; shares compounds with KCNK3 inh; non-induced KCNK3 parental cells, FluxOR thallium flux; hits give low values; thallium flux ratio (lower = more inhibition) at 10 µM; 40% of 2,400 active; AID 651747;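 active = thallium flux ratio, averaged over three wells, more than 5 SD below the buffer control mean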;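 also: host cells are CHO cells without KCNK3 induction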
Numbers stand for hits; i = inactive; nt = no result given.

SMILES | KCNQ1 act | KCNK9 block | KCNQ1 block | KCNK3 inh | hERG protect | KCNK3 inh conf | KCNK3 noninduced
CCCn1c(N)c(N2CCCCC2)c(=O)n(CC(=O)Nc2cccc(S(=O)(=O)N(C)C)c2)c1=O | nt | nt | nt | i | nt | nt | nt
N#C/C(=C\c1ccc(N2CCOCC2)o1)c1ccccc1 | i | i | i | -9.05 | i | 144.0 | 0.081
Cc1noc(C)c1CSCC(=O)Nc1nc2c(F)cc(F)cc2s1 | nt | nt | nt | i | nt | nt | nt
O=C(Nc1cccnc1)c1cc(-c2cccnc2)nc2ccc(Br)cc12 | i | -7.73 | i | -13.3 | i | 123.7 | 0.122
Cc1ccc(C(C)C)c(OCCCN2CCc3ccccc3C2)c1 | i | i | i | i | i | nt | nt
COc1ccc(-c2ccc(C3C(C#N)=C(N)Oc4n[nH]c(C)c43)o2)cc1 (stereo not given) | i | i | i | -10.9 | i | 89.0 | i
Cc1ccc(C(C(=O)NC2CCCC2)N(Cc2ccc3c(c2)OCO3)C(=O)c2snc(C(N)=O)c2N)cc1 (stereo not given) | i | i | i | i | i | nt | nt
COCCN(C(=O)c1ccco1)c1nc(-c2ccccc2)cs1 | i | i | i | -10 | i | 92 | 0.15
Cc1cc(-c2nnc(SCC(=O)Nc3c(C)cccc3C)n2N)n[nH]1 | i | i | i | i | i | nt | nt
COc1ccccc1-n1c(SCC(=O)Nc2ccccc2F)nc2[nH]ncc2c1=O | i | i | i | -9.6 | i | 114 | i
COCCOc1ccc(C(F)(F)F)cc1NC(=O)c1ccccc1 | i | i | i | i | i | nt | nt
O=S(=O)(NCC1CN(S(=O)(=O)c2c(F)cccc2F)C1)c1ccc2c(c1)OCCO2 | nt | nt | nt | i | nt | nt | nt
Cc1ccc(CNC(=O)c2ccccc2-n2cnnn2)cc1 | i | i | i | i | i | nt | nt
CCc1ccccc1NC(=O)CN1CCN(C(=O)CNC(=O)c2ccc(-c3ccccc3)cc2)CC1 | nt | nt | nt | i | nt | nt | nt
O=C(Nc1nc(-c2ccc3c(c2)OCO3)cs1)C1COc2ccccc2O1 (stereo not given) | i | i | i | -11.1 | i | 108.7 | i
Cc1ccc(C2Nc3ccc4ccccc4c3C3=C2C(=O)CC(C)(C)C3)o1 (stereo not given) | i | i | i | -8.97 | i | 104.7 | i
COC(=O)CCc1c[nH]c2ccc([N+](=O)[O-])cc12 | nt | nt | nt | i | nt | nt | nt
COc1ccc(CNc2oc(Cc3cccc4ccccc34)nc2C#N)cc1 | i | i | i | -14 | i | 91 | 0.15
COc1ccc(Br)cc1/C=N/NC(=O)c1nc(-c2ccccc2)n2c1CCCCC2 | i | i | 6 | -12 | i | 113 | 0.14
C/C(=N\Nc1cc(C(F)(F)F)ccc1Cl)c1ccncc1 | i | i | i | -9.7 | i | 110 | i
O=C(Nc1ccccc1N1CCCCC1)c1ccc(OC(F)F)cc1 | i | -7.28 | i | -12.2 | i | 92.3 | i
Oc1cccc(Nc2nc(O)c(/C=C3\C=Nc4ccccc43)s2)c1 | nt | nt | nt | -15 | nt | 148 | 0.083
COC(=O)N/N=C(\C)c1ccc(Br)cc1 | i | i | i | i | i | nt | nt
Cc1ccc(OCc2cc(C(=O)NC3CCCCC3)no2)cn1 | i | i | i | i | i | nt | nt
Clc1cccc(CSc2nnc(-c3ccccn3)n2Cc2ccco2)c1 | i | i | i | i | i | nt | nt
SMILES | KCNQ1 act | KCNK9 block | KCNQ1 block | KCNK3 inh | hERG protect | KCNK3 inh conf | KCNK3 noninduced
CCOC(=O)c1ccc(-c2c(-c3ccc4c(c3)OCO4)noc2-c2ccsc2)cc1F | i | i | i | i | i | nt | nt
CCN(c1ccc(OC)cc1)S(=O)(=O)c1cc(-c2cc(C)no2)ccc1OC | i | i | i | i | i | nt | nt
COc1ccc(C)cc1S(=O)(=O)N1CCN(c2cccc(C(F)(F)F)c2)CC1 | i | i | i | -10.5 | i | 103.0 | i
COc1ccc(N(C)S(=O)(=O)c2cccc(C(=O)N3CCN(S(=O)(=O)c4ccc(C)cc4)CC3)c2)cc1 | i | -12 | i | i | i | 92 | i
CCC(C(=O)NCCC1=CCCCC1)n1nc(C)c2c(C)n(-c3ccccc3)nc2c1=O (stereo not given) | i | i | i | -8.8 | i | 89.3 | i
N#Cc1nc(COc2ccccc2F)oc1NCCc1ccccc1 | i | i | i | -10.2 | i | 101.7 | i
O=C(CCc1c[nH]c2ccccc12)OCc1cccc([N+](=O)[O-])c1 | i | i | i | -9.4 | i | 83 | i
CCCOc1ccc(C(=O)NNC(=S)NC(C)=O)cc1 | i | i | i | i | i | nt | nt
CC1CCCC(NC(=O)Cn2c(Cl)nc3c2c(=O)n(C)c(=O)n3C)C1C (stereo not given) | nt | nt | nt | i | nt | nt | nt
COc1cccc(NC(=O)COC(=O)c2c3c(nc4ccccc24)CCC(C)C3)c1 (stereo not given) | i | i | i | -10 | i | 96 | i
CCN1CCN(c2ccc(S(=O)(=O)N3CCOCC3)cc2NC(=O)C(C)Oc2ccc(F)cc2)CC1 (stereo not given) | nt | nt | nt | i | nt | nt | nt
N#CC1=C(N)Oc2ccc3ccc(O)cc3c2C1c1cccnc1 (stereo not given) | i | i | i | i | i | nt | nt
C#CCOc1ccc(C2C(C#N)=C(N)Oc3cc(O)ccc32)cc1 (stereo not given) | i | i | i | -9.5 | i | 95 | i
CC(C)(C)c1ccc(/C=C/C(=O)N2CCCCC2)cc1 | i | i | i | -8.85 | i | 107.7 | i
COc1ccc(CNc2oc(COc3ccccc3Cl)nc2C#N)cc1 | i | i | i | i | i | nt | nt
CCCCn1nc(NS(=O)(=O)c2cccc3nonc23)c2cc3cccc(C)c3nc21 | i | i | i | i | i | nt | nt
CC1=CC(=O)C(C(C)=Nc2cccc(Cl)c2)C(=O)O1 (stereo not given) | nt | nt | nt | i | nt | nt | nt
Cc1sc2ncnc(N3CCC(C(=O)Nc4ccc(Br)cc4Br)CC3)c2c1C | i | i | i | -8.8 | i | 113 | i
Oc1ccccc1-c1csc(-c2ccccc2)n1 | i | -6.62 | i | -9.11 | i | 115.3 | 0.139
CC(=O)c1c(C)[nH]c(C(=O)Nc2ccc(Cl)c(S(=O)(=O)N(C)C)c2)c1C | i | i | i | -10.8 | i | 103.0 | i
Clc1ncnc2[nH]ccc12 | nt | nt | nt | i | nt | nt | nt
CCOC(=O)C1C(=O)C=C(c2ccc(C)cc2)CC1c1ccccc1 (stereo not given) | i | i | i | i | i | nt | nt
C=CCn1c(=O)[nH]c(=O)c2c(N)c(C(=O)c3ccc(OC)cc3)sc21 | nt | nt | nt | i | nt | nt | nt
CC(C)N(C)S(=O)(=O)c1ccc(NC(=O)C2=COCCO2)cc1 | nt | nt | nt | i | nt | nt | nt
CC(C)C(CCNC(=O)CC(Cc1ccccc1)c1ccco1)c1ccco1 (stereo not given) | i | i | i | -9.4 | i | 120 | 0.15

Source: PubChem (Johns Hopkins Ion Channel Center)
